Results from ChEMBL document CHEMBL4020718, “Trifluoromethyl arylamides with antileukemia effect and intracellular inhibitory activity over serine/arginine-rich protein kinases (SRPKs)” (Eur J Med Chem, 2017).
The source made the active and inactive calls. The calls are words filed in the database; no cut-off is given here.

Key:
[1] = test system: NALM-6; experiment: Effect on actin expression level in human NALM6 cells at 20 uM after 24 hrs by Western blot analysis; format: ADME, cell-based; conditions: nalm-6, 24 h
How it was run: (§1)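 Nalm6 treated 24 h at 20 µM (DMSO vehicle control), lysed at 2x10^7 cells/mL in PBS with 1% NP40, 1 mM EDTA, 150 mM NaCl, 10 mM Tris pH 7.4 plus protease/phosphatase inhibitors; on ice 10 min, sonicated, spun 15000 xg; SDS-PAGE, PVDF, milk block overnight, primary and secondary antibody 2 h each; representative of three.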

[2] = test system: NALM-6; experiment: Effect on SRPK1 expression level in human NALM6 cells at 20 uM after 24 hrs by Western blot analysis; format: functional, cell-based; how it was run: as §1
[3] = test system: Jurkat; experiment: Cytotoxicity against human Jurkat cells assessed as reduction in cell viability up to 200 uM after 48 hrs by MTT assay; format: functional, cell-based; conditions: Homo sapiens, Jurkat, 48 h; read-out: IC50
How it was run: (§2)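 Cells (7x10^4/well) in RPMI-1640 with 10% FBS, 37 °C, 5% CO2; exposed to compound dilutions 0–200 µM (medium with 10% FBS, 0.4% DMSO) for 48 h. MTT added, 3 h at 37 °C, formazan dissolved in DMSO, absorbance 540 nm. IC50 from concentration–response; means ± standard deviation of three independent experiments.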

[4] = test system: NALM-6; experiment: Effect on SRPK2 expression level in human NALM6 cells at 20 uM after 24 hrs by Western blot analysis; format: functional, cell-based; how it was run: as §1
[5] = test system: NALM-6; experiment: Cytotoxicity against human NALM6 cells assessed as reduction in cell viability up to 200 uM after 48 hrs by MTT assay; format: functional, cell-based; conditions: Homo sapiens, NALM-6, 48 h; read-out: IC50; how it was run: as §2
[6] = test system: NALM-6; experiment: Induction of autophagy in human NALM6 cells at 20 uM after 24 hrs by acridin orange staining based fluorescence microscopy; format: functional, cell-based
How it was run: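 Nalm6 (7x10^4/well) exposed 24 h to 20 µM or 0.4% DMSO, washed in PBS, stained with 1 µM acridine orange at 37 °C for 15 min, washed, resuspended in PBS; autophagosomes (red fluorescence) viewed by fluorescence microscopy; three experiments.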

[7] = test system: NALM-6; experiment: Synergistic cytotoxicity against human NALM6 cells assessed as reduction in cell viability by measuring combination index at 1.5 uM after 48 hrs in presence of 0.5 nM vincristine by MTT assay; format: functional
[8] = test system: NALM-6; experiment: Antiproliferative activity against human NALM6 cells at 20 uM by trypan blue dye exclusion assay; format: functional, cell-based; conditions: TDE = time-dependent effect
How it was run: (§3)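 Nalm6 at 1x10^4 or HL60 at 1.5x10^4 cells per well exposed to 20 µM; DMSO (0.4% v/v) as control. Viable cells counted by trypan blue exclusion on a hemocytometer at 0, 24, 48, 72 and 96 h; growth inhibition relative to control.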

[9] = test system: NALM-6; experiment: Synergistic cytotoxicity against human NALM6 cells assessed as reduction in cell viability by measuring combination index at 3 uM after 48 hrs in presence of 1 nM vincristine by MTT assay; format: functional
[10] = test system: NALM-6; experiment: Induction of apoptosis in human NALM6 cells assessed as late apoptotic cells at 20 uM after 12 hrs by Annexin-V/FITC propidium iodide staining based flow cytometric analysis (reference value: 0.45%); format: functional
[11] = test system: HL-60; experiment: Antiproliferative activity against human HL60 cells at 20 uM by trypan blue dye exclusion assay; format: functional, cell-based; conditions: TDE = time-dependent effect; how it was run: as §3
[12] = test system: NALM-6; experiment: Effect on actin expression level in human NALM6 cells at 20 uM after 24 hrs by qRT-PCR analysis; format: ADME, cell-based; conditions: nalm-6, 24 h
[13] = test system: PBMC; experiment: Cytotoxicity against PHA-stimulated human PBMC assessed as reduction in cell viability at 25 uM after 48 hrs by MTT assay; format: cell-based
How it was run: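 Primary peripheral blood mononuclear cells seeded 1x10^5/well in complete RPMI; treated with 25 µM for 48 h. Viability by MTT (3 h, 37 °C, DMSO solubilization, 540 nm), vehicle taken as 100% viability; triplicate experiments, means ± standard deviation.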

[14] = test system: HL-60; experiment: Cytotoxicity against human HL60 cells assessed as cell growth inhibition at 20 uM after 96 hrs by trypan blue dye exclusion assay relative to control; format: functional; conditions: HL-60, 96 h, read-out: GI; how it was run: as §3
[15] = test system: NALM-6; experiment: Induction of apoptosis in human NALM6 cells assessed as early apoptotic cells at 20 uM after 12 hrs by Annexin-V/FITC propidium iodide staining based flow cytometric analysis (reference value: 7.40%); format: functional
[16] = test system: NALM-6; experiment: Induction of apoptosis in human NALM6 cells assessed as early apoptotic cells at 20 uM after 24 hrs by Annexin-V/FITC propidium iodide staining based flow cytometric analysis (reference value: 8.22%); format: functional
[17] = test system: NALM-6; experiment: Induction of apoptosis in human NALM6 cells assessed as late apoptotic cells at 20 uM after 24 hrs by Annexin-V/FITC propidium iodide staining based flow cytometric analysis (reference value: 1.68%); format: functional
[18] = organism: Homo sapiens; experiment: Inhibition of SRPK in human NALM6 cells assessed as decrease in RON mRNA expression level at 20 uM after 24 hrs by qRT-PCR analysis; format: cell-based
How it was run: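 Nalm6 given 20 µM for 24 h with 0.4% DMSO control; mRNA isolated with Tri Reagent, quantified spectrophotometrically, integrity checked on 1% agarose, then RT-PCR for target transcripts; one representative of three experiments.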

[19] = test system: NALM-6; experiment: Induction of apoptosis in human NALM6 cells assessed as viable cells at 20 uM after 24 hrs by Annexin-V/FITC propidium iodide staining based flow cytometric analysis (reference value: 90.10%); format: functional; conditions: NALM-6, 24 h, read-out: Activity
[20] = test system: NALM-6; experiment: Induction of apoptosis in human NALM6 cells assessed as necrotic cells at 20 uM after 24 hrs by Annexin-V/FITC propidium iodide staining based flow cytometric analysis (reference value: 0%); format: functional
[21] = test system: NALM-6; experiment: Induction of apoptosis in human NALM6 cells assessed as viable cells at 20 uM after 12 hrs by Annexin-V/FITC propidium iodide staining based flow cytometric analysis (reference value: 92.11%); format: functional; conditions: NALM-6, 12 h, read-out: Activity
[22] = test system: NALM-6; experiment: Induction of apoptosis in human NALM6 cells assessed as necrotic cells at 20 uM after 12 hrs by Annexin-V/FITC propidium iodide staining based flow cytometric analysis (reference value: 0.04%); format: functional
[23] = test system: NALM-6; experiment: Cytotoxicity against human NALM6 cells assessed as cell growth inhibition at 20 uM after 96 hrs by trypan blue dye exclusion assay relative to control; format: functional; conditions: NALM-6, 96 h, read-out: GI; how it was run: as §3
[24] = test system: HL-60; experiment: Cytotoxicity against human HL60 cells assessed as reduction in cell viability up to 200 uM after 48 hrs by MTT assay; format: functional, cell-based; conditions: Homo sapiens, HL-60, 48 h; read-out: IC50; how it was run: as §2

O=C(Nc1cc(C(F)(F)F)ccc1Nc1ccc(Br)cc1)c1ccccc1
Activity [1]: Non-Toxic
Activity [2]: inactive
IC50 [3]: 33.8 µM
Activity [4]: inactive
IC50 [5]: 6 µM
Activity [6]: Active
CI [7]: 0.56
Activity [8]: Tde
CI [9]: 1.05
Activity [10]: 0.52%
Activity [11]: Tde
Activity [12]: Non-Toxic
Activity [13]: Non-Toxic
inhibition of growth at 20 µM [14]: 48%
Activity [15]: 13.53%
Activity [16]: 24.73%
Activity [17]: 2.01%
inhibition [18]: Active
viability at 20 µM [19]: 73.2%
Activity [20]: 0.01%
viability at 20 µM [21]: 85.9%
Activity [22]: 0.02%
inhibition of growth at 20 µM [23]: 72%
IC50 [24]: 11.8 µM
